From PMC3150610 (Journal of medicinal chemistry, 2011)

Experiments:
[1] = target: human thrombin (Homo sapiens, UniProt P00734); experiment: Michaelis-Menten kinetics of Spectrozyme TH hydrolysis by thrombin; format: biochemical; conditions: for VMAX of Spectrozyme TH hydrolysis: pH 7.4
Method in brief: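 Human α-thrombin (5–10 nM) with Spectrozyme TH at 10 to 600 μM, at fixed test compound levels of 0–30 μM. Run in 20 mM Tris-HCl, pH 7.4, at 37 °C. Initial rate taken from the linear rise in A405 while under 10% of substrate was consumed. Data fitted to the Michaelis-Menten equation for KM and VMAX.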

[2] = test system: citrated human plasma; experiment: Prothrombin time; conditions: thromboplastin initiator
Method in brief: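 Test compound brought up in citrated human plasma and held 30 s at 37 °C. Pre-warmed thromboplastin (reconstituted per manufacturer, 37 °C) then added and clotting time read on a fibrometer in a one-stage assay. Deionized water served as the no-anticoagulant control. Run in duplicate. Quadratic trendline fit gave the concentration doubling PT.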

[3] = target: Human α-thrombin (Homo sapiens, UniProt P00734); format: biochemical; conditions: for fold change in IC50 (weaker) relative to 12a: comparator 12a; for fold weaker thrombin inhibition of di-sulfated dimers: comparator not given
[4] = test system: citrated human plasma; experiment: Activated partial thromboplastin time; conditions: ellagic acid initiator
Method in brief: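 Test compound in citrated human plasma with pre-warmed APTT reagent (0.2% ellagic acid), incubated 4 min. Clotting started with 25 mM CaCl2 at 37 °C and time to clot read on a fibrometer. One-stage recalcification format, each assay in duplicate. Clotting time versus concentration fitted to a quadratic trendline to get the concentration that doubles APTT.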

CCOC(=O)c1c(C)oc2cc(OC)c(OCc3oc4cc(OC)c(OS(=O)(=O)[O-])cc4c3C(=O)OCC)cc12.[Na+] [12a]
mechanism of thrombin inhibition ([1]; Michaelis-Menten kinetics): non-competitive, allosteric mechanism | VMAX of Spectrozyme TH hydrolysis ([1]; in presence of 1.5 μM 12a): 97 ± 13 mAUmin^−1μM^−1 | VMAX of Spectrozyme TH hydrolysis ([1]; in presence of 3.0 μM 12a): 107 ± 14 mAUmin^−1μM^−1 | VMAX of Spectrozyme TH hydrolysis ([1]; in presence of 10.5 μM 12a): 73 ± 13 mAUmin^−1μM^−1 | VMAX of Spectrozyme TH hydrolysis ([1]; in presence of 30 μM 12a): 66 ± 6 mAUmin^−1μM^−1 | decrease in maximal velocity of reaction ([1]; upon approximately 50% saturation of the enzyme): ~ 34%

COC(=O)c1c(C)oc2cc(OC)c(OCc3oc4cc(OC)c(OS(=O)(=O)[O-])cc4c3C(=O)OC)cc12.[Na+] [12b]
concentration required to double PT (2×PT) [2]: 850 to 2100 µM

COc1cc2oc(C)c(C(=O)OC(C)(C)C)c2cc1OCc1oc2cc(OC)c(OS(=O)(=O)[O-])cc2c1C(=O)OC(C)(C)C.[Na+] [12c]
fold improvement of inhibition potency with lipophilicity of 3-ester ([3]; across 12a, 12b, 12c): 8.2 fold | concentration required to double APTT (2×APTT) [4]: 355 to 1250 µM

COCCOC(=O)c1c(C)oc2cc(OC)c(OCc3oc4cc(OC)c(OS(=O)(=O)[O-])cc4c3C(=O)OCCOC)cc12.[Na+] [12d]
fold change in IC50 (weaker) relative to 12a [3]: 6.2 fold

CCOC(=O)c1c(C)oc2cc(OCC)c(OCc3oc4cc(OCC)c(OS(=O)(=O)[O-])cc4c3C(=O)OCC)cc12.[Na+] [12e]
concentration required to double APTT (2×APTT) [4]: 355 to 1250 µM

CCOC(=O)c1c(C)oc2cc(OC(C)C)c(OCc3oc4cc(OC(C)C)c(OS(=O)(=O)[O-])cc4c3C(=O)OCC)cc12.[Na+] [12f]
fold increase in potency, ethyl to isopropyl at 6-position ([3]; 12f versus 12e): ~4 fold

CCOC(=O)c1c(COc2cc3c(C(=O)OCC)c(CN4CCOCC4)oc3cc2OC)oc2cc(OC)c(OS(=O)(=O)[O-])cc12.[Na+] [compound 13]
fold change in IC50 (weaker) relative to 12a [3]: 2.2 fold

COc1cc2oc(C)c(C(=O)N3CCOCC3)c2cc1OCc1oc2cc(OC)c(OS(=O)(=O)[O-])cc2c1C(=O)N1CCOCC1.[Na+] [compound 14]
fold loss of affinity from t-butyl ester dimer ([3]; comparator printed as dimer 2c): more than 270 fold

COc1cc2oc(C)c(C(=O)O)c2cc1OCc1oc2cc(OC)c(OS(=O)(=O)[O-])cc2c1C(=O)O.[Na+] [compound 15]
fold change in IC50 (weaker) relative to 12a [3]: 6.2 fold

CCOC(=O)c1c(C)oc2cc(OCc3oc4cc(OC)c(OS(=O)(=O)[O-])cc4c3C(=O)OCC)c(OS(=O)(=O)[O-])cc12.[Na+].[Na+] [compound 17]
fold weaker thrombin inhibition of di-sulfated dimers [3]: 6–17 fold

CCOC(=O)c1c(C)oc2cc(OC)c(OCc3oc4cc(OS(=O)(=O)[O-])c(OS(=O)(=O)[O-])cc4c3C(=O)OCC)cc12.[Na+].[Na+] [compound 18]
fold weaker thrombin inhibition of di-sulfated dimers [3]: 6–17 fold
